High-throughput results deposited in PubChem by Johns Hopkins Ion Channel Center.
Sampled rows, rich in hits. Any-hit rate of the full collection: about 4.1%.
MrgX1 antag: human MrgX1 receptor antagonism, primary screen; Q96LB2; MRGX1-HEK293 calcium flux, Fluo-4, BAM8-22 antagonism; hits give low values; B-score at 10 µM; 310,000 tested, 1.3% active; AID 588676;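 active = calcium-response B-score plate-corrected more than 3 library SD below zero, starting fluorescence within 5 deviations, no agonist response on first addition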;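 note: peak minus trough fluorescence over baseline after final BAM8-22 challenge near maximal dose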
RGS4 inh: inhibitors of human RGS4; P49798; HEK293 M3R/RGS4 inducible, Fluo-4 calcium flux; hits give high values; triggered by carbachol at its EC20; B-score at 10 µM; 310,000 tested, 0.45% active; AID 463165;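 active = B-score, a plate-corrected calcium signal, over three deviations above library mean, with baseline fluorescence within five deviations of library mean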;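 note: RGS4 expression induced by doxycycline in cells with stable M3 receptor; B-score is computed from the integrated fluorescence ratio over baseline after carbachol; higher B-score means a larger calcium signal and so more RGS4 inhibition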
Target sequence (P49798 whole entry, looked up): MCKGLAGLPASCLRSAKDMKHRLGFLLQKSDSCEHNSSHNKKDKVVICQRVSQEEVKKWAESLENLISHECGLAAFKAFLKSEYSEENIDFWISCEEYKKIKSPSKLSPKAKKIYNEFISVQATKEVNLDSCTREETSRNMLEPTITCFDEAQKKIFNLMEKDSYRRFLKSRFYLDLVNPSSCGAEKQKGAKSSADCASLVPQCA
MrgX1 agonist: agonists of human MrgX1 receptor. Q96LB2. MrgX1-HEK293 cells, Fluo-4 calcium fluorescence, agonist mode; hits give high values. B-score at 10 µM. 310,000 tested, 0.44% active. AID 588627;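 active = calcium response B-score plate-corrected fluorescence ratio at least 3 library SD, with starting fluorescence B-score inside 5 SD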
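Material: HEK293 cells stably expressing human MrgX1 receptor | Quantity: 15,000 cells per well | Times: Cells plated overnight, dye loaded 0.5 h 37 °C, 0.5 h room temperature | Measured by: Kinetic Fluo-4 NW fluorescence of intracellular calcium | Control set: Positive and negative controls per plate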
MrgX1 allo act: allosterically activates human MrgX1 receptor signaling | Q96LB2 | MrgX1-HEK293, Fluo-4 calcium flux, FDSS; hits give high values | B-score at 10 µM | 310,000 tested, 0.63% active | AID 588675;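 active = plate-corrected calcium response at least 3 library SD above typical, normal starting fluorescence, not activating the receptor alone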;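 note: compound read alongside a low EC10 to EC30 dose of BAM8-22 agonist; peak minus trough fluorescence over baseline measured at the second addition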
Kir21 block: inhibitors of mouse Kir2.1 inward-rectifier potassium channel; B-score at 10 µM; AID 1672; 310,000 tested, 0.85% active; P35561; HEK293-Kir2.1, FluxOR thallium flux fluorescence; hits give low values;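 active = fluorescence ratio B-score at or below minus 3 SD of library scores, with starting-brightness B-score within 2 SD, cut at about -4.2 in these data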;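 note: channel flux triggered by added potassium and thallium sulfate stimulus; B-score of peak minus minimum fluorescence over baseline after thallium stimulus; more negative B-score means stronger Kir2.1 block with less thallium influx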
Target sequence (P35561 whole entry, looked up): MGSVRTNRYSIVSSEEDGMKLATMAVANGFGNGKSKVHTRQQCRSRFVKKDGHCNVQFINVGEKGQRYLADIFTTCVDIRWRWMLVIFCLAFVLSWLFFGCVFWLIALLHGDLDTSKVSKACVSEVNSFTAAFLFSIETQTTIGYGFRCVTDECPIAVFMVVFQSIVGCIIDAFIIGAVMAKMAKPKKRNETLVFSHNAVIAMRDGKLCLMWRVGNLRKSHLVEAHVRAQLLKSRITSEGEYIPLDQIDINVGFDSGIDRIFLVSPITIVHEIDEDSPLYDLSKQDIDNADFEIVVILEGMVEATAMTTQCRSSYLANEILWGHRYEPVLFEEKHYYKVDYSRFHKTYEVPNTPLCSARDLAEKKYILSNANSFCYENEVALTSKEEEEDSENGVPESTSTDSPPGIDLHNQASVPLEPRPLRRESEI
RGS4 pot: RGS4 potentiation or activation; HEK293 M3R/inducible RGS4, carbachol calcium flux Fluo4; hits give low values; B-score at 10 µM; 310,000 tested, 0.92% active; AID 463111;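 active = B-score of the integrated calcium signal more than 4 SD below the library mean, with starting fluorescence not abnormally high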;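 note: negative B-score means reduced calcium response which marks RGS4 activation or potentiation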
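System – HEK293 FlpIn-TREx cells, stable M3R, doxycycline-inducible RGS4 · Reagent – ECmax carbachol challenge · Times – compound preincubation 20 min at room temperature before agonist · Technique – Fluo4 fluorescence kinetic imaging of calcium · Measure – B score of integrated Fluo4 ratio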
RGS4 block valid: RGS4 inhibitor validation. shares compounds with RGS4 inh. HEK293 M3R/RGS4, carbachol calcium Fluo-4 fluorescence; carbachol added at its EC20; 0 = buffer wells, 100 = carbachol control. calcium response, % at 10 µM. 1,700 tested, 65% active;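 active = duplicate-averaged calcium response above the buffer-only control mean plus 5 SD of those controls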;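 note: integrated fluorescence ratio F max minus min over baseline F0; higher response in RGS4-induced cells means RGS4 inhibition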
M3R Ca ctr: non-induced cell nonspecific activity of RGS4 inhibitors | activity (percent), % at 10 µM | 1,900 tested, 20% active | shares compounds with RGS4 inh | HEK293 M3R non-induced, carbachol calcium Fluo-4; submaximal (EC20) carbachol stimulus; buffer wells 0%, carbachol control wells 100%; call rule not given here;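 note: RGS4 induction absent so cells express M3R without RGS4; higher means more calcium signal and flags a non-specific hit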
M3R basal Ca ctr: second counter-screen for RGS4 inhibitors: non-induced cells without carbachol | calcium response (agonist-mode artifact), % at 10 µM | shares compounds with RGS4 inh | AID 493001 | HEK293 M3R/RGS4 non-induced, Fluo-4 calcium, no carbachol; normalised: buffer wells 0%, carbachol wells 100% | 1,900 tested, 22% active;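 active = duplicate-averaged calcium rise in uninduced cells above buffer wells' mean plus 5 SD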
* marks the source's active call; other numbers are inactive results; i = inactive; nt = no result shown.

SMILES | MrgX1 antag | RGS4 inh | MrgX1 agonist | MrgX1 allo act | Kir21 block | RGS4 pot | RGS4 block valid | M3R Ca ctr | M3R basal Ca ctr
CCN(CC)CCN(C(=O)c1ccc2c(c1)CCCC2)c1nc2cc(OC)c(OC)cc2s1 | i | 5.3* | i | i | -0.02 | i | i | i | i
COc1ccc(C(=O)/C=C2/C(=O)Nc3ccccc32)c(OC)c1 | i | i | i | i | 0.24 | i | nt | nt | nt
CCC(C)(C)n1nnnc1CN(Cc1ccco1)Cc1cc2cc3c(cc2[nH]c1=O)OCO3 | i | i | i | i | 1.5 | i | nt | nt | nt
N#Cc1ccc(OC(=O)c2cnccn2)cc1 | i | i | i | i | -1.6 | i | nt | nt | nt
CCS(=O)(=O)c1ccc2oc(SCC(=O)Nc3ccc(OC)c(OC)c3)nc2c1 | i | i | i | i | 0.23 | i | nt | nt | nt
CSc1nc(C)c2c(n1)N(c1ccc(F)cc1)CC2 | i | i | i | i | 0.73 | i | nt | nt | nt
CCN(CCO)c1nc(SC)nc2c1sc1nc(-c3ccco3)c3c(c12)CCC3 | i | i | i | i | 0.39 | i | i | i | i
CCOc1ccccc1/C=C(\C#N)C(=O)Nc1cccc(C(=O)O)c1 | i | 5* | i | i | 0.94 | i | 14%* | i | i
O=C1c2ccccc2C(=O)N1c1cccc(-c2nc3ccccc3o2)c1 | i | i | i | i | 4.5 | i | nt | nt | nt
O=C(O)CCN1C(=O)/C(=C\c2ccc(-c3nc4ccccc4s3)o2)SC1=S | i | i | i | i | 0.03 | i | i | i | 54%*
CCn1c(=O)c(C(=O)NCCCc2ccccc2)c(O)c2ccccc21 | i | i | i | i | 0.05 | i | nt | nt | nt
O=C1Nc2ccc(S(=O)(=O)N3CCCC3C(=O)O)c3cccc1c23 (stereo unspecified) | i | 5.5* | i | i | -0.49 | i | i | i | i
C(=N\Nc1nc(-c2ccccc2)cs1)/c1cccnc1 | i | i | i | i | -0.01 | i | i | i | i
COCCCNC(=S)N(CCCO)Cc1cc2cc3c(cc2[nH]c1=O)OCCO3 | i | i | i | i | -1 | i | nt | i | i
NC(=O)CC(NC(=O)Cc1ccc(Cl)cc1)c1ccc(NC2CCCC2)c([N+](=O)[O-])c1 (stereo unspecified) | i | i | i | i | -0.07 | i | i | i | i
O=C(/C=C/c1ccc(O)c(O)c1)c1ccccc1O | i | 13* | i | 14* | -0.84 | i | 25%* | 48%* | i
Cc1cccc(C)c1N(CC(O)Cn1c2ccccc2c2ccccc21)S(C)(=O)=O (stereo unspecified) | i | 7.2* | i | i | -0.02 | i | 19%* | i | i
CCOC(=O)[C@@H]1[C@H]2COc3ccc(Br)cc3[C@@H]2N2C(=O)N(c3ccc(C(F)(F)F)cc3)C(=O)[C@@]12C | i | i | i | i | -0.92 | i | nt | nt | nt
Cc1ccc(-n2c(O)c(/C=C3/C(c4ccccc4)=Nc4ccccc43)c(=O)[nH]c2=O)cc1 | i | 9.8* | 29* | i | 0.87 | i | 5.0%* | i | 49%*
O=C(CSCC(=O)NC1CCCC1)Nc1ccccc1 | i | i | i | i | -1 | i | nt | nt | nt
CC(=O)C1=C(C)NC(=S)NC1c1cccc([N+](=O)[O-])c1 (stereo unspecified) | i | i | i | 6.5* | -0.07 | i | nt | i | i
CCOC(=O)C1CCCN(C(=O)c2cn(-c3ccccc3)nc2-c2cccnc2)C1 (stereo unspecified) | i | i | i | i | 1.1 | i | nt | nt | nt
CCC(=O)N/N=C/c1ccc(-c2ccc([N+](=O)[O-])cc2)o1 | i | i | i | i | 0.38 | i | nt | nt | nt
CC(=O)Nc1ccc(Nc2cc(C)nc3c(-c4ccc(Cl)cc4)c(C)nn23)cc1 | i | i | i | i | -1.6 | i | nt | i | i
O=C(C1CCC(Cn2c(=O)[nH]c3ccccc3c2=O)CC1)N1CCN(c2ccccc2)CC1 (stereo unspecified) | i | i | i | i | 1.2 | i | nt | i | i
SMILES | MrgX1 antag | RGS4 inh | MrgX1 agonist | MrgX1 allo act | Kir21 block | RGS4 pot | RGS4 block valid | M3R Ca ctr | M3R basal Ca ctr
O=C(Oc1ccc(Cl)c2cccnc12)c1cccc([N+](=O)[O-])c1 | i | 4.7* | i | i | 0.9 | i | 25%* | i | i
CCN(CC)C(=O)Cn1c(=O)n(CC(=O)N2CCCCC2)c(=O)c2sccc21 | i | 17* | i | i | -0.65 | i | i | i | i
Cc1ccc(C2C(C#N)=C(N)Oc3cc(C)oc(=O)c32)o1 (stereo unspecified) | i | 7.3* | i | i | -0.74 | i | 22%* | i | i
Cc1cc(Cl)ccc1Nc1ncccc1C(N)=O | i | 5.3* | i | i | -2.1 | i | 12%* | i | i
CC(C)(C)OC(=O)NCCCC[C@H](NC(=O)c1[nH]cnc1C(=O)Nc1ccccc1)C(=O)OC(C)(C)C | i | i | i | i | 1.2 | i | nt | nt | nt
Cc1c(N=NC2=C(O)CC(C)(C)CC2=O)cc2c(c1[N+](=O)[O-])C(C)(C)CC2(C)C | i | 7.4* | i | i | 0.67 | i | 28%* | i | i
CCOC(=O)/C(C#N)=C/c1cn(CCC(=O)O)nc1-c1cccc(Cl)c1 | i | 4.7* | i | i | 1.1 | i | i | i | i
CC(CN1CCCCCC1)C(=O)NN (stereo unspecified) | i | i | i | i | 1.4 | i | nt | nt | nt
Cc1ccc(Nc2nc3ccccc3n3nnnc23)cc1 | i | i | i | i | -0.22 | i | nt | nt | nt
Cc1ccc(Oc2ccc(C=O)cn2)cc1 | i | i | i | i | -0.71 | i | nt | nt | nt
O=C(Nc1ccc2c(c1)OCCO2)c1cccnc1Oc1ccc(Cl)cc1 | i | i | i | i | -0.39 | i | i | i | i
Cc1ccc(-c2nn(-c3ccccc3)c3[nH]c(=O)c(CNCc4ccccc4)cc23)cc1 | i | 7* | i | i | -1.3 | i | 19%* | i | 18%*
CS(=O)(=O)c1ccccc1-c1nnc(NC(=O)c2ccc(S(=O)(=O)N3CCCC3)cc2)o1 | i | i | i | i | 0.3 | i | nt | nt | nt
CCN1C(=O)/C(=C2\SC(N3CCOCC3)=NC2=O)c2ccccc21 | nt | i | nt | nt | -0.64 | i | nt | nt | nt
CCn1c(SCC(=O)OC2CCCCC2)nc2ccccc2c1=O | i | 5.5* | i | i | -2.4 | i | 14%* | i | i
